In brackets after ≈: the same amount, converted by molar mass. Each block holds one compound with its values, some of them ahead of it. Activity calls are given as the source filed them. No cut-off for these calls is given here.
Key:
[1] = tested on: Rattus norvegicus; assay: Toxicity in rat at 150 mg/kg, ip; details: in vivo
[2] = Toxicity in Escherichia coli K-12 W3110 infected ip dosed mouse; assay type: organism-based; details: in vivo
How it was run: (§1)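 E. coli K-12 W3110 was grown in LB broth for the inoculum and injected intraperitoneally into groups of 3–7 mice. Conjugates were given ip at 15 min and 12 h postinfection (10–300 μg per dose), with water or scrambled-sequence conjugate as controls. Blood drawn at 2, 6, 12, 24 and 48 h was diluted and plated on LB for CFU counts. Survival was followed by Kaplan-Meier, and log CFU was compared by ANOVA with Tukey-Kramer.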

[3] = tested on: Escherichia coli; assay: Antibacterial activity against Escherichia coli K-12 W3110 infected in mouse assessed as increase of mouse survival at 300 ug, ip administered 15 mins and 12 hrs postinfection; assay type: functional, organism-based; details: K-12 substr. W3110
How it was run: (§2)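 Mice in groups of 3–7 were infected intraperitoneally with E. coli W3110 from an LB culture. They were treated ip at 15 min and 12 h postinfection with 10, 30, 100 or 300 μg per dose; 300 μg is noted as ~15 mg/kg. Controls were water or scrambled-sequence PPMO. Survival was followed to 48 h and analysed by the Kaplan-Meier method.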

[4] = tested on: Escherichia coli; assay: Antibacterial activity against Escherichia coli K-12 W3110 infected in mouse assessed as increase of mouse survival at 100 ug, ip administered 15 mins and 12 hrs postinfection; assay type: functional, organism-based; details: K-12 substr. W3110
How it was run: as §2

[5] = tested on: Escherichia coli; assay: Antibacterial activity against Escherichia coli K-12 W3110 infected in mouse assessed as increase of mouse survival at 30 ug, ip administered 15 mins and 12 hrs postinfection; assay type: functional, organism-based; details: K-12 substr. W3110
How it was run: as §2

[6] = tested on: Escherichia coli; assay: Antibacterial activity against Escherichia coli K-12 W3110 infected in mouse assessed as reduction of bacterial level in blood at 30 ug, ip administered 15 mins and 12 hrs postinfection measured after 2 hrs post dose relative to control; assay type: functional, K-12 substr. W3110; set-up: scale not given: the % may be the effect or the level left
How it was run: (§3)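 Mice in groups of 3–7 were infected intraperitoneally with E. coli W3110 from an LB culture. They were dosed ip with 10–300 μg per dose at 15 min and 12 h postinfection. Controls were water or scrambled-sequence PPMO. Blood was taken at 2, 6, 12, 24 and 48 h, diluted and plated on LB for CFU/ml. Log CFU was compared by one-way ANOVA with Tukey-Kramer; mean ± SD.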

[7] = tested on: Escherichia coli; assay: Antibacterial activity against Escherichia coli K-12 W3110 infected in mouse assessed as increase of mouse survival at 10 ug, ip administered 15 mins and 12 hrs postinfection; assay type: functional, organism-based; details: K-12 substr. W3110
How it was run: as §2

[8] = tested on: Escherichia coli; assay: Antibacterial activity against Escherichia coli K-12 W3110 infected in mouse assessed as reduction of bacterial level in blood at 30 to 300 ug, ip administered 15 mins and 12 hrs postinfection measured after 2 hrs post dose relative to control; assay type: functional, organism-based; details: K-12 substr. W3110
How it was run: as §3

[9] = tested on: Escherichia coli; assay: Antibacterial activity against Escherichia coli K-12 W3110 by microdilution method; assay type: functional; details: K-12 substr. W3110
[10] = tested on: Escherichia coli; assay: Antibacterial activity against Escherichia coli K-12 W3110 infected in mouse assessed as reduction of bacterial level in blood at 100 to 300 ug, ip administered 15 mins and 12 hrs postinfection; assay type: functional, K-12 substr. W3110
How it was run: as §3

[11] = tested on: Escherichia coli; assay: Antibacterial activity against Escherichia coli K-12 W3110 infected in mouse assessed as reduction of bacterial level in blood at 100 to 300 ug, ip administered 15 mins and 12 hrs postinfection relative to control; assay type: functional, K-12 substr. W3110
How it was run: as §1

Structure (SMILES): Cc1cn([C@H]2CNC[C@@H](COP(=O)(N(C)C)N3C[C@@H](COP(=O)(N(C)C)N4C[C@@H](COP(=O)(N(C)C)N5C[C@@H](COP(=O)(N(C)C)N6C[C@@H](COP(=O)(N(C)C)N7C[C@@H](COP(=O)(N(C)C)N8C[C@@H](COP(=O)(N(C)C)N9C[C@@H](COP(=O)(N(C)C)N%10C[C@@H](COP(=O)(N(C)C)N%11C[C@@H](COP(=O)(N(C)C)N%12C[C@@H](COP(=O)(N(C)C)N%13CCN(C(=O)CCNC(=O)CCCCCNC(=O)[C@H](CCCNC(=N)N)NC(=O)[C@H](Cc%14ccccc%14)NC(=O)[C@H](CCCNC(=N)N)NC(=O)[C@H](CCCNC(=N)N)NC(=O)NC(=O)[C@H](Cc%14ccccc%14)NC(=O)[C@H](CCCNC(=N)N)NC(=O)[C@H](CCCNC(=N)N)NC(=O)NC(=O)[C@H](Cc%14ccccc%14)NC(=O)[C@H](CCCNC(=N)N)NC(=O)[C@H](CCCNC(=N)N)NC(=O)NC(=O)[C@H](Cc%14ccccc%14)NC(=O)[C@@H](N)CCCNC(=N)N)CC%13)O[C@@H](n%13cc(C)c(=O)[nH]c%13=O)C%12)O[C@@H](n%12ccc(N)nc%12=O)C%11)O[C@@H](n%11cc(C)c(=O)[nH]c%11=O)C%10)O[C@@H](n%10ccc(N)nc%10=O)C9)O[C@@H](n9cnc%10c(N)ncnc%109)C8)O[C@@H](n8cnc9c(=O)[nH]c(N)nc98)C7)O[C@@H](n7cnc8c(N)ncnc87)C6)O[C@@H](n6cc(C)c(=O)[nH]c6=O)C5)O[C@@H](n5cnc6c(=O)[nH]c(N)nc65)C4)O[C@@H](n4cnc5c(=O)[nH]c(N)nc54)C3)O2)c(=O)[nH]c1=O (stereo partly drawn)
Activity [1]: Toxic
LD50 [2]: 210 mg/kg

MIC [9]: 1.25 µM (≈ 6.84 µg/mL)
Structure (SMILES): Cc1cn([C@H]2CN(P(=O)(OC[C@@H]3CN(P(=O)(OC[C@@H]4CN(P(=O)(OC[C@@H]5CN(P(=O)(OC[C@@H]6CN(P(=O)(OC[C@@H]7CN(P(=O)(OC[C@@H]8CN(P(=O)(OC[C@@H]9CN(P(=O)(OC[C@@H]%10CNC[C@H](n%11cnc%12c(=O)[nH]c(N)nc%12%11)O%10)N(C)C)C[C@H](n%10cc(C)c(=O)[nH]c%10=O)O9)N(C)C)C[C@H](n9cnc%10c(=O)[nH]c(N)nc%109)O8)N(C)C)C[C@H](n8cnc9c(N)ncnc98)O7)N(C)C)C[C@H](n7cc(C)c(=O)[nH]c7=O)O6)N(C)C)C[C@H](n6cnc7c(N)ncnc76)O5)N(C)C)C[C@H](n5cnc6c(=O)[nH]c(N)nc65)O4)N(C)C)C[C@H](n4ccc(N)nc4=O)O3)N(C)C)C[C@@H](COP(=O)(N(C)C)N3C[C@@H](COP(=O)(N(C)C)N4C[C@@H](COP(=O)(N(C)C)N5CCN(C(=O)CCNC(=O)CCCCCNC(=O)[C@H](CCCNC(=N)N)NC(=O)CCCCCNC(=O)[C@H](CCCNC(=N)N)NC(=O)CCCCCNC(=O)[C@H](CCCNC(=N)N)NC(=O)CCCCCNC(=O)[C@H](CCCNC(=N)N)NC(=O)CCCCCNC(=O)[C@H](CCCNC(=N)N)NC(=O)CCCCCNC(=O)[C@@H](N)CCCNC(=N)N)CC5)O[C@@H](n5ccc(N)nc5=O)C4)O[C@@H](n4cc(C)c(=O)[nH]c4=O)C3)O2)c(=O)[nH]c1=O (stereo partly drawn)
Activity [3]: inactive
Activity [4]: Active
Activity [5]: inactive
Activity [6]: 88%
Activity [7]: inactive
Activity [8]: Active
log10cfu [10]: 3

Structure (SMILES): CC1(C)S[C@@H]2[C@H](NC(=O)[C@H](N)c3ccccc3)C(=O)N2[C@H]1C(=O)O [AMPICILLIN]
Activity [5]: inactive
Activity ([6]; K-12 substr. W3110): inactive
log10cfu [11]: 3

From ChEMBL document CHEMBL1629608, “Variations in amino acid composition of antisense peptide-phosphorodiamidate morpholino oligomer affect potency against Escherichia coli in vitro and in vivo” (Antimicrob Agents Chemother, 2009)
